In the library only some 3.5% were active in any assay of this set; here they are far more common.
MrgX1 antagonist – antagonists of human MrgX1 receptor | Q96LB2 | MRGX1-HEK293 calcium flux, Fluo-4, BAM8-22 antagonism; active compounds read low | B-score at 10 µM | 310,000 compounds, 1.3% hits;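 active = calcium-response B-score plate-corrected more than 3 library SD below zero, starting fluorescence within 5 deviations, no agonist response on first addition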;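 note: peak minus trough fluorescence over baseline after final BAM8-22 challenge near maximal dose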
Target sequence (Q96LB2 whole entry, looked up): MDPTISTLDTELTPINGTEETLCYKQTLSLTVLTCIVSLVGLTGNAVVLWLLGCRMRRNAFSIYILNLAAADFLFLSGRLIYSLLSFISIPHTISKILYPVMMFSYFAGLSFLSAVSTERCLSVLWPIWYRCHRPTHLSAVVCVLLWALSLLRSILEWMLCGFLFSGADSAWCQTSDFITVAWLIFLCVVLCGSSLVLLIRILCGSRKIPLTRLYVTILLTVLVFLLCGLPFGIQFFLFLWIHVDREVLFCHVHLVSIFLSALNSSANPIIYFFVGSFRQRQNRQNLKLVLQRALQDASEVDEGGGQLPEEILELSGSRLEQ
RGS4 inh – human RGS4 inhibition. AID 463165. HEK293 M3R/RGS4 inducible, Fluo-4 calcium flux; active compounds read high; triggered by carbachol at its EC20. P49798. B-score at 10 µM. 310,000 compounds, 0.45% hits;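 active = B-score, a plate-corrected calcium signal, over three deviations above library mean, with baseline fluorescence within five deviations of library mean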;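 note: RGS4 expression induced by doxycycline in cells with stable M3 receptor; B-score is computed from the integrated fluorescence ratio over baseline after carbachol; higher B-score means a larger calcium signal and so more RGS4 inhibition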
MrgX1 ag – agonists of human MrgX1 receptor. AID 588627. B-score at 10 µM. 310,000 compounds, 0.44% hits. Q96LB2. MrgX1-HEK293 cells, Fluo-4 calcium fluorescence, agonist mode; active compounds read high;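 active = calcium response B-score plate-corrected fluorescence ratio at least 3 library SD, with starting fluorescence B-score inside 5 SD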
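Assay system: stable human MrgX1 HEK293 cell line. Quantity: 15,000 cells per well. Schedule: cells plated overnight, dye loaded 0.5 h 37 °C, 0.5 h room temperature. Detection: Fluo-4 NW calcium-flux fluorescence, kinetic read. Read-out basis: peak-minus-minimum fluorescence over baseline, converted to B scores. Control set: positive and negative control wells on each plate.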
MrgX1 PAM – allosterically activates human MrgX1 receptor signaling; Q96LB2; MrgX1-HEK293, Fluo-4 calcium flux, FDSS; active compounds read high; B-score at 10 µM; 310,000 compounds, 0.63% hits; AID 588675;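 active = plate-corrected calcium response at least 3 library SD above typical, normal starting fluorescence, not activating the receptor alone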;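 note: compound read alongside a low EC10 to EC30 dose of BAM8-22 agonist; peak minus trough fluorescence over baseline measured at the second addition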
RGS4 act – potentiators or activators of RGS4; HEK293 M3R/inducible RGS4, carbachol calcium flux Fluo4; active compounds read low; B-score at 10 µM; 310,000 compounds, 0.92% hits;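 active = B-score of the integrated calcium signal more than 4 SD below the library mean, with starting fluorescence not abnormally high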;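 note: negative B-score means reduced calcium response which marks RGS4 activation or potentiation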
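Reagent: ECmax carbachol challenge; Test system: M3R-expressing HEK293 line, RGS4 induced by doxycycline; Schedule: overnight RGS4 induction, 30 min dye load 37 °C, 20 min compound RT; Detection: calcium dye Fluo4 fluorescence; Read-out: Agonist-evoked peak-minus-minimum fluorescence over baseline, integrated ratio, B score.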
RGS4 inh valid – RGS4 inhibitor validation. 1,700 compounds, 65% hits. HEK293 M3R/RGS4, carbachol calcium Fluo-4 fluorescence; carbachol added at its EC20; 0 = buffer wells, 100 = carbachol control. calcium response, % at 10 µM. shares compounds with RGS4 inh. AID 492999;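 active = duplicate-averaged calcium response above the buffer-only control mean plus 5 SD of those controls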;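 note: integrated fluorescence ratio F max minus min over baseline F0; higher response in RGS4-induced cells means RGS4 inhibition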
RGS4 uninduced – counter-screen for RGS4 inhibitors: effect in non-induced cells. shares compounds with RGS4 inh. 1,900 compounds, 20% hits. activity (percent), % at 10 µM. HEK293 M3R non-induced, carbachol calcium Fluo-4; submaximal (EC20) carbachol stimulus; buffer wells 0%, carbachol control wells 100%. AID 493000; call rule not given here;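 note: RGS4 induction absent so cells express M3R without RGS4; higher means more calcium signal and flags a non-specific hit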
M3R basal Ca ctr – second counter-screen for RGS4 inhibitors: non-induced cells without carbachol | calcium response (agonist-mode artifact), % at 10 µM | AID 493001 | HEK293 M3R/RGS4 non-induced, Fluo-4 calcium, no carbachol; normalised: buffer wells 0%, carbachol wells 100% | 1,900 compounds, 22% hits | shares compounds with RGS4 inh;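 active = duplicate-averaged calcium rise in uninduced cells above buffer wells' mean plus 5 SD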
* = called active by the depositor; i = inactive; · = not tested or not shown.

SMILES	MrgX1 antagonist	RGS4 inh	MrgX1 ag	MrgX1 PAM	RGS4 act	RGS4 inh valid	RGS4 uninduced	M3R basal Ca ctr
Cc1cc(OC(=O)c2cc(Cl)ccc2Cl)c([N+](=O)[O-])c(=O)[nH]1	i	i	i	i	i	·	·	·
CC1CC(C)CN(CCCNC(=O)CCC(=O)N2CCOc3ccccc32)C1 (centres undefined)	i	i	i	i	i	·	·	·
N#Cc1cc2cc3ccccc3nc2n2c(=O)c3ccccc3nc12	i	i	i	i	i	·	·	·
O=[N+]([O-])c1ccccc1-c1cc(-c2ccccc2O)n[nH]1	i	i	i	i	i	i	i	i
O=C(/C=C/NNC(=O)c1ccc(Cl)cc1)c1ccccc1	i	6.1*	i	i	i	i	i	i
Cc1ccc2c(c1)c1c(n2CC(O)Cn2c(C)nc3ccccc32)/C(=N\O)CCC1 (centres undefined)	i	15*	i	i	i	42%*	i	i
O=C(CCSc1ccccc1)NC1CCCCCC1	i	i	i	i	i	·	·	·
c1ccc(OCCOCCN2CCN(C(c3ccccc3)c3ccccc3)CC2)cc1	i	i	i	i	i	·	·	·
CN(C)S(=O)(=O)c1cccc(-c2nnc(SCC(=O)NCCCCCC(=O)O)n2-c2ccc(F)cc2)c1	i	i	i	i	i	·	·	·
O=C(Cc1ccc([N+](=O)[O-])cc1)NCc1ccccn1	i	i	i	i	i	·	·	·
Cn1c(=O)c(=O)n(C)c2cc(S(=O)(=O)N3CCC(Cc4ccccc4)CC3)ccc21	i	i	i	i	i	·	·	·
Cc1ccc(/C=C2\SC(N3CCCC3)=NC2=O)cc1	i	i	i	i	i	·	·	·
COc1cccc(N2CCN(C(=O)CN3C(=O)NC(C)(c4ccc5ccccc5c4)C3=O)CC2)c1 (centres undefined)	i	i	i	i	i	·	·	·
CCc1ccc(N2CC(C(=O)N/N=C/c3cc([N+](=O)[O-])ccc3O)CC2=O)cc1 (centres undefined)	i	i	i	i	i	·	57%*	i
O=C1CC(N2CCN(c3ccc(F)cc3)CC2)C(=O)N1c1ccc2c(c1)OCO2 (centres undefined)	i	i	i	i	i	·	·	·
N#Cc1c(-c2ccccc2Cl)noc1/C=C/Nc1ccc(C(=O)O)cc1	i	i	i	i	i	·	i	i
Nc1ccc(C23CC4CC(CC(C4)C2)C3)cc1	i	7.9*	i	i	i	13%*	i	i
COc1cc(/C=C2/C(=O)NN(c3cccc(F)c3)C2=O)ccc1OC(=O)c1ccco1	i	i	i	i	i	·	i	i
Oc1ccc(-c2n[nH]c(C(F)(F)F)c2-c2ccccc2)c(O)c1	i	25*	i	i	i	48%*	46%*	i
O=C(COc1cccnc1[N+](=O)[O-])Nc1cc(S(=O)(=O)N2CCCCC2)ccc1Cl	i	i	i	i	i	·	·	·
CC(=O)n1cc(C(C[N+](=O)[O-])SCCN)c2ccccc21 (centres undefined)	i	4.7*	58*	i	i	55%*	i	34%*
Oc1ccc(-c2csc(Nc3ccccn3)n2)cc1	i	i	i	i	i	i	i	i
COc1cc2[nH]c3c(N4CCC(C(N)=O)CC4)ncnc3c2cc1OC	i	5.7*	i	i	i	i	i	i
COc1cc(Cl)c(C)cc1NC(=O)CSc1cc(Cl)ccc1Cl	i	i	i	i	i	·	·	·
Cc1ccc(S(=O)(=O)N2CCC(NC(=O)c3ccccc3)CC2)cc1	i	i	i	i	i	·	·	·

Bioassay records: PubChem, Johns Hopkins Ion Channel Center
